Measured values collected from several papers.
Lines come from different studies, so protocols differ.
Target: D(3) dopamine receptor (DRD3, Homo sapiens, UniProt P35462)
Tested at: 10 µM

Compound	assay	inhibition
COc1cccc(N2CCN(C3CC(=O)N(c4cccc(OC)c4)C3=O)CC2)c1 (stereo not shown)	enzyme activity, inhibitor	-37.6%
CCCNc1nc2ccccc2n1Cc1ccc(Cl)cc1	ligand displacement	40.8%
CN([C@@H]1CCc2c(CC(=O)O)c3ccccc3n2C1)S(=O)(=O)c1ccc(F)cc1	ligand displacement	-4.25%
O=C(c1ccc(F)cc1)N(Cc1ccccc1)C1CCCCC1	cell-free assay	8%
COc1ccc(-c2ccc(CNCC(O)c3ccccc3)o2)cc1Cl (stereo not shown)	enzyme activity, inhibitor	12.1%
CCN(Cc1ccccc1C(F)(F)F)C(=O)C1CCN(S(=O)(=O)c2ccc3[nH]ncc3c2)CC1	ligand displacement, radioligand	23%
Nc1nonc1C(=O)NCCNCc1cccc(OCc2ccccc2F)c1	enzyme activity, inhibitor	4.3%
N#Cc1cc(Cn2c(N3CCCC3)nc3ccccc32)ccc1F	ligand displacement	39.3%
N#CN1CC[C@H](C(=O)Nc2nc3c(s2)CN(C(=O)CN=[N+]=[N-])CC3)C1	ligand displacement	-2.14%
CCN(CC)c1ccc(C2Nc3ccc(C(=O)c4ccccc4)cc3NC3=C2C(=O)CC(C)(C)C3)cc1 (stereo not shown)	ligand displacement, radioligand	12%
